The source of these data is ChEMBL document CHEMBL1671729, “In vivo protection provided by a synthetic new alpha-galactosyl ceramide analog against bacterial and viral infections in murine models” (2010).

Active and inactive are the calls of the source. No cut-off for these calls is given here.

The subject of assay [1] is Novosphingobium capsulatum. Briefly: Antibacterial activity against Sphingomonas capsulata ATCC 14666 infected in C57BL/6 mouse assessed as reduction in lung bacterial load at 50 ug/kg, ip administered 2 hrs post infection measured 24 hrs post infection. The assay is classed as functional, organism-based.
Assay [2] relates to Staphylococcus aureus. Briefly: Antibacterial activity against luminescent Staphylococcus aureus Xen29 infected in BALB/c mouse deep thigh wound infection model assessed as reduction in bacterial load at 150 ug/kg, ip administered 3 hrs post infection by iVIS in-vivo imaging system. The assay is classed as functional, organism-based. The gist of the method:
(§1)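 Female BALB/c mice were infected in the left posterior thigh muscle with 3 × 10^8 CFU luminescent S. aureus Xen29 in 200 μl PBS. Glycolipid at 150 μg/kg or vehicle was given i.p. at 3 h, 0 h or 6 h post-infection. Live mice were imaged at 48 h, and RLU per mouse was compared by one-way ANOVA with Tukey posttest.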

In assay [3] the test system is Japanese encephalitis virus. Kind of assay: Antiviral activity against Japanese encephalitis virus RP-9 infected in Stat-1-knockout immunodeficient C57BL/6 mouse assessed as mouse survival rate at 1 ug, ip administered one day before and 1 day after viral infection measured after 25 days post infection relative to solvent treated control. Format: functional.
In assay [4] the test system is Japanese encephalitis virus. Briefly: Antiviral activity against Japanese encephalitis virus RP-9 infected in C57BL/6 mouse assessed as mouse survival rate at 1 ug, ip administered simultaneously with viral infection measured after 25 days post infection relative to solvent treated control. Format: functional.
The test system of assay [5] is Japanese encephalitis virus. Kind of assay: Antiviral activity against Japanese encephalitis virus RP-9 infected in C57BL/6 mouse assessed as mouse survival rate at 1 ug, ip administered one day before and 1 day after viral infection measured after 25 days post infection relative to solvent treated control. The assay is classed as functional.
For assay [6], the system named is Japanese encephalitis virus. Briefly: Antiviral activity against Japanese encephalitis virus RP-9 infected in C57BL/6 mouse assessed as mouse survival rate at 1 ug, ip administered one day after viral infection measured after 25 days post infection relative to solvent treated control. Format: functional.
The subject of assay [7] is Staphylococcus aureus. Kind of assay: Antibacterial activity against luminescent Staphylococcus aureus Xen29 infected in BALB/c mouse deep thigh wound infection model assessed as reduction in bacterial load at 150 ug/kg, ip administered 6 hr post infection after infection measured 48 hrs post infection by iVIS in-vivo imaging system. The assay is classed as functional, organism-based. The gist of the method:
as §1

Assay [8] deals with Japanese encephalitis virus. Briefly: Antiviral activity against Japanese encephalitis virus RP-9 infected in C57BL/6 mouse assessed as mouse survival rate at 1 ug, ip administered one day before viral infection measured after 25 days post infection relative to solvent treated control. The assay is classed as functional.
The subject of assay [9] is Staphylococcus aureus. Briefly: Antibacterial activity against luminescent Staphylococcus aureus Xen29 infected in BALB/c mouse deep thigh wound infection model assessed as reduction in bacterial load at 150 ug/kg, ip administered immediately after infection measured 48 hrs post infection by iVIS in-vivo imaging system. Format: functional, organism-based. The gist of the method: as §1

Assay [10] has as its system Japanese encephalitis virus. Briefly: Antiviral activity against Japanese encephalitis virus RP-9 infected in Ig-mu chain-knockout immunodeficient C57BL/6 mouse assessed as mouse survival rate at 1 ug, ip administered one day before and 1 day after viral infection measured after 25 days post infection relative to solvent treated control. The assay is classed as functional, organism-based.

Assay [11] has as its system Novosphingobium capsulatum. Kind of assay: Antibacterial activity against Sphingomonas capsulata ATCC 14666 infected in C57BL/6 mouse assessed as reduction in lung bacterial load at 100 ug/kg, ip administered 2 hrs post infection measured 24 hrs post infection. The assay is classed as functional, organism-based.
The test system of assay [12] is Japanese encephalitis virus. Kind of assay: Antiviral activity against Japanese encephalitis virus RP-9 infected in CD8-alpha chain-knockout immunodeficient C57BL/6 mouse assessed as mouse survival rate at 1 ug, ip administered one day before and 1 day after viral infection measured after 25 days post infection relative to solvent treated control. Format: functional.

With `CCCCCCCCCCCCCC[C@@H](O)[C@@H](O)[C@H](CO[C@H]1O[C@H](C(=O)O)[C@H](O)[C@H](O)[C@H]1O)NC(=O)CCCCCCCCCCc1ccc(Oc2ccc(F)cc2)cc1`, the inhibition entry (in [1]; in the assay on Staphylococcus aureus [2]; with Staphylococcus aureus [9]) was “Active” throughout. Moreover, the Survival in assay [3] came out at 23%; in assay [4], 40%; in assay [5], 64%; in [6], 20%; in assay [8], 80%. In addition, the inhibition result in the assay with Staphylococcus aureus [7] was “inactive”. Also, the Survival result in assay [10] was “inactive”.
As for `CCCCCCCCCCCCCC[C@@H](O)[C@@H](O)[C@H](CO[C@H]1O[C@H](CO)[C@H](O)[C@H](O)[C@H]1O)NC(=O)CCCCCCCc1ccc(F)cc1`, the inhibition result in assay [1] was “Active”. For the same compound, the Survival in [5] was 57%.
For `CCCCCCCCCCCCCCCCCCCCCCCCCC(=O)N[C@@H](CO[C@H]1O[C@H](C(=O)O)[C@H](O)[C@H](O)[C@H]1O)[C@H](O)[C@H](O)CCCCCCCCCCCCCC`, the inhibition entry in [11] is “Active”.
As to `CCCCCCCCCCCCCCCCCCCCCCCC(=O)N[C@@H](CO[C@H]1O[C@H](CO)[C@H](O)[C@H](O)[C@H]1O)[C@H](O)[C@H](O)CCCCC`, in assay [11], the inhibition result was “inactive”.
Consider `CCCCCCCCCCCCCC[C@@H](O)[C@@H](O)[C@H](CO[C@H]1O[C@H](C(=O)O)[C@H](O)[C@H](O)[C@H]1O)NC(=O)CCCCCCCCCCc1ccc(F)cc1`, for which the inhibition entry (in assay [1]; in the assay on Staphylococcus aureus [2]) was “Active” throughout. Also, the Survival came to 0% in [3]; 60% in [4]; 71% in assay [5]; 25% in assay [6]; 22% in assay [12]; 60% in assay [8]. In addition, the Survival entry in [10] was “inactive”.
In the case of `CCCCCCCCCCCCCCCCCCCCCCCCCC(=O)N[C@@H](CO[C@H]1O[C@H](CO)[C@H](O)[C@H](OS(=O)(=O)O)[C@H]1O)[C@H](O)[C@H](O)CCCCCCCCCCCCCC`, in assay [11], the inhibition entry was “inactive”.
On to `CCCCCCCCCCCCCC[C@@H](O)[C@@H](O)[C@H](CO[C@H]1O[C@H](CO)[C@H](O)[C@H](O)[C@H]1O)NC(=O)CCCCCCCCCCc1ccccc1`, for which the inhibition result in [11] is “Active”.
On to `CCCCCCCCCCCCCCC[C@@H](O)[C@H](CO[C@H]1O[C@H](C(=O)O)[C@H](O)[C@H](O)[C@H]1O)NC(=O)CCCCCCCCCCCCC`, for which the inhibition entry in [11] is “inactive”.
`CCCCCCCCCCCCCC[C@@H](O)[C@@H](O)[C@H](CO[C@H]1O[C@H](CO)[C@H](O)[C@H](O)[C@H]1O)NC(=O)CCCCCCCc1ccccc1`: the inhibition result in [11] is “Active”.
As to `CCCCCCCCCCCCCCCCCCCCCCCCCC(=O)N[C@@H](CO[C@H]1O[C@H](CO)[C@H](O)[C@H](O)[C@H]1O)[C@H](O)[C@H](O)CCCCCCCCCCCCCC` [RGI-7000], the inhibition result (with Staphylococcus aureus [2]; in assay [11]) was “Active” throughout. Also, the Survival in assay [5] turned out to be 57%.
